An excerpt weighted towards active compounds, which were near 1.9% of everything screened.
aDG glyco up – alpha-DG glycosylation activation | activation, % at 10 µM | actives 0.22% (n = 360,000) | Pro5-aDG cells, alpha-DG glycosylation AlphaScreen (IIH6); 0% Pro5, 100% B10-LARGE cell signal;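 active = activation of at least 8% versus controls, or a plate z-score of at least 8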;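 also: Pro5 are CHO cells carrying HIG-tagged alpha-DG that lacks glycosylation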
MsrA inhibitor – inhibitors of bovine MsrA; purified bovine MsrA, absorbance read-out; actives 0.75% (n = 360,000); inhibition, % at 15.5 µM;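 also: 0% = vehicle wells with enzyme and 100% = reference inhibitor wells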
bovine MsrA act – bovine methionine sulfoxide reductase A activation | purified bovine MsrA, absorbance read-out | activation, % at 10.6 µM | actives 0.3% (n = 360,000) | AID 602163; in the data active = activation above about 7.5%;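 also: 0% = vehicle and 100% = reference activator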
N-glyco inh – blocks N-linked glycosylation in D54 reporter cells; D54 ERlucT glycosylation luciferase reporter, 24 h; percent of 100 nM tunicamycin response; reporter increase, % at 12.5 µM; actives 0.23% (n = 360,000);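 active = mean luciferase reporter signal, scaled so untreated is 0 and the glycosylation-blocking control 100, at or above a set limit in every replicate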;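 also: luciferase carries N-glycosylation sites so blocking glycosylation raises the light; 0% = median of neutral control wells and 100% = median of 100 nM tunicamycin wells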
Vif inh – inhibitors of HIV Vif | HEK293T cells, Vif self-association by quenched fluorescence, imaging, 24 h | actives 0.35% (n = 340,000) | inhibition, % at 7.49 µM; in the data active = inhibition above about 50%, passing the limit was not always enough
UCH37 inh – human UCH37 deubiquitinating enzyme inhibition. Q9Y5K5. purified proteasome/UCH37, Ub-AMC cleavage fluorescence. inhibition, % (no concentration beside the values). actives 0.33% (n = 330,000). AID 588478;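 active = mean inhibition over replicate wells above about 20%, limit read from the data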;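 also: 0% = compound-free wells with enzyme and 100% = wells lacking proteasome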
Target sequence (Q9Y5K5 whole entry, looked up): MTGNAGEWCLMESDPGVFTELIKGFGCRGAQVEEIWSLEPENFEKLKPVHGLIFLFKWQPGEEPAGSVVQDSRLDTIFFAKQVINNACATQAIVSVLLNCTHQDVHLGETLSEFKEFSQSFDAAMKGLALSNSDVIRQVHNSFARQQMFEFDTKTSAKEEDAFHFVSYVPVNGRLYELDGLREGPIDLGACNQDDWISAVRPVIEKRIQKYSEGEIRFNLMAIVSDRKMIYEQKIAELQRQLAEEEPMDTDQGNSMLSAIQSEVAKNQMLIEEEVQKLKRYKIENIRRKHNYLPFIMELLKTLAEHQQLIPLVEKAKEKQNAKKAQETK
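system = Proteasome-associated human UCH37 deubiquitinase | amount = 0.15 nM proteasome as dispensed | medium = pH 7.4 Tris-HCl (50 mM) with ovalbumin, ATP-MgCl2, DTT | incubation = 30 min preincubation with enzyme, 25 min cleavage at room temperature | detection = AMC fluorescence 355/460 nm | read-out basis = percent inhibition | controls = no-proteasome and no-compound wells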
MsrA conf – bovine MsrA inhibition, confirmed; shares compounds with MsrA inhibitor; purified bovine MsrA, absorbance read-out; inhibition, % at 15.5 µM; actives 41% (n = 2,300);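 also: coupled to thioredoxin reductase with NADPH and selenocystamine and DMSO as substrate; 0% = vehicle only and 100% = full effect of reference inhibitor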
The depositor's hits bear a star; i = inactive; u = inconclusive; x = no result shown. Rule as the data show it, unless noted: active = inhibition above about 4.5%; inactive = the rest.

SMILES | aDG glyco up | MsrA inhibitor | bovine MsrA act | N-glyco inh | Vif inh | UCH37 inh | MsrA conf
O=C1C2C3C=CC(CC3)C2C(=O)N1c1ccc(F)cc1 (configuration not stated) | -0.2 | -0.3 | -2.8 | 0.6 | 10.7 | 5.1 | x
CCOC(=O)C1=C(C)NC(C)=C(C(=O)OCC)C1C(=O)OCC(=O)NC | 0.1 | 11.2* | -4.6 | 2.0 | -2.9 | -42.6 | 3.6
O=C(CCN1C(=O)S/C(=C\c2ccccc2)C1=O)Nc1ccc(O)cc1C(=O)O | 0.1 | 4.8* | -3.9 | 2.0 | 1.4 | 1.9 | 4.5
CC(=O)Nc1cccc(C(=O)N/N=C/c2c[nH]c3ccccc23)c1 | 0.1 | 5.8* | -4.0 | 0.4 | -9.9 | x | 2.5
Cc1c(NC(=S)NN=C/C=C/c2ccccc2)c(=O)n(-c2ccccc2)n1C | x | x | x | x | x | 19.0 | x
COc1ccc(NC(=O)c2cc3ccccc3oc2=NNS(=O)(=O)c2ccc(C)cc2)cc1 | x | x | x | x | x | 4.7 | x
CC(C)Oc1ccc(CCC(=O)NN=Cc2ccncc2)cc1 | x | x | x | x | x | 1.1 | x
Cc1cc(NS(=O)(=O)c2ccc(NC(=O)/C=C/c3ccco3)cc2)nc(C)n1 | -0.1 | 6.7* | -9.6 | 2.3 | 2.1 | 11.8 | 4.8*
COC(=O)c1ccc(CON=Cc2cccc([N+](=O)[O-])c2)cc1 | x | x | x | x | x | 3.8 | x
Cc1ccc(NC(C)C(=O)N/N=C/c2c[nH]c3ccccc23)cc1 (configuration not stated) | -0.2 | 0.3 | -4.2 | 0.5 | 17.1 | x | x
CC1(C)OC(=O)C(=NNc2ccccc2[N+](=O)[O-])C(=O)O1 | 0.0 | 1.3 | -3.5 | 2.6 | 0.1 | 10.9 | x
C=CCNC(=S)NNC(=O)C(CC(C)C)CC(C)O (configuration not stated) | 1.6 | -1.0 | -10.6 | 3.2 | 0.5 | 1.1 | x
COc1nccnc1NS(=O)(=O)c1ccc(N/C=C2\CCCCC2=O)cc1 | -0.1 | 5.3* | -3.4 | 1.6 | -2.3 | 3.5 | 4.6*
COc1ccc(-c2cc(C(=O)NN=Cc3ccc4c(c3)OCO4)c3ccccc3n2)c(OC)c1 | x | x | x | x | x | -15.7 | x
CCOc1cc(/C=N/NC(=O)c2cccs2)ccc1OC(=O)N1CCOCC1 | 0.1 | 4.8* | -5.0 | 1.4 | -10.1 | x | 2.5
CN(C)c1ccc(N=C/C=C2\N(C)c3ccccc3C2(C)C)cc1 | 1.5 | 5.0* | -2.8 | -9.1 | 14.7 | 16.9 | 1.9
CCCCCCSC1=C(C#N)C(=O)NC2(CCCCC2)S1 | -0.4 | 5.2* | -9.1 | -0.2 | -2.0 | 6.8 | 3.8
Cc1cc(C)cc(-n2c(C)cc(C=NNC(=O)COc3cccc4cccnc34)c2C)c1 | x | x | x | x | x | 3.3 | x
NS(=O)(=O)c1ccc(N/N=C/c2ccc[nH]2)c([N+](=O)[O-])c1 | -0.1 | 5.1* | -10.3 | 1.9 | -3.5 | x | 5.5*
CC(C)c1c(C(=O)NN=Cc2ccc(Cl)cc2Cl)nnn1-c1nonc1N | x | x | x | x | x | 0.1 | x
Cc1cc(C(=O)N/N=C/c2ccc(O)c([N+](=O)[O-])c2)n[nH]1 | 0.1 | 6.8* | -6.1 | -0.1 | -2.3 | x | 6.0*
CC(C)CCNc1nc(N)c([N+](=O)[O-])c(NCCO)n1 | 0.1 | 4.9* | -11.3 | 10.5 | 13.6 | 12.1 | 5.1*
CC(C)n1cc(C=NNC(=O)COc2cccc3cccnc23)c2ccccc21 | x | x | x | x | x | 8.1 | x
CCc1c(C(=O)NN=Cc2cn[nH]c2-c2ccc(F)cc2)csc1C | x | x | x | x | x | 6.3 | x
Cc1cc(C)n(N=Cc2c(O)ccc3ccccc23)c(=O)c1C(N)=O | x | x | x | x | x | 5.4 | x
SMILES | aDG glyco up | MsrA inhibitor | bovine MsrA act | N-glyco inh | Vif inh | UCH37 inh | MsrA conf
COc1cc(/C=N/NC(=O)c2cc[n+]([O-])cc2)ccc1O | 0.0 | 7.5* | -0.9 | 3.0 | u | x | 5.2*
Cc1ccc(C=NNc2cc(C)nc(N3CCOCC3)n2)cc1 | x | x | x | x | x | 5.4 | x
COc1ccc(CCn2c(=N)c(C(=O)NCCN3CCOCC3)cc3c(=O)n4cccc(C)c4nc32)cc1OC | 0.0 | 1.1 | -2.2 | u | 8.7 | 4.9 | x
Cc1cccn2c(=O)c3cc(C(=O)NCCN4CCOCC4)c(=N)n(CCCN4CCOCC4)c3nc12 | -0.1 | 5.4* | -2.0 | -4.0 | 6.5 | -408.9 | 0.2
COc1ccc(/C=C2\SC(N3CCCCC3)=NC2=O)cc1 | 0.0 | 5.9* | -5.0 | 3.0 | -2.7 | 9.3 | 4.7*
O=C(NN=Cc1c[nH]c2ccccc12)c1cc(Cl)ccc1O | x | x | x | x | x | -16.9 | x
O=[N+]([O-])c1ccccc1NN=Cc1ccc2c(c1)OCO2 | x | x | x | x | x | 0.1 | x
COc1cc(C=NNC(=O)c2cccnc2)cc(Br)c1O | x | x | x | x | x | 16.9 | x
Cc1noc(NS(=O)(=O)c2ccc(NC(=O)c3cnc4scc(C)n4c3=O)cc2)c1C | -0.1 | 5.8* | -3.0 | 5.0 | -5.4 | 5.3 | 6.2*
O=C(CCC(=O)Nc1ccccc1)NN=Cc1ccco1 | x | x | x | x | x | 2.6 | x
O=C(N/N=C/c1cccs1)c1ccc(NC(=O)c2ccccc2Cl)cc1 | 0.0 | 4.8* | -4.0 | -4.6 | -2.4 | x | 4.0
CC1CCN(C(=O)C2CCN(S(=O)(=O)c3cccs3)CC2)CC1 | -0.1 | 0.2 | -8.4 | 0.1 | -15.0 | -1.0 | x
Cc1ccccc1N=C1c2ccccc2C(=O)C1[N+](=O)[O-] (configuration not stated) | -0.1 | 5.8* | -1.9 | 1.0 | 22.6 | 10.6 | 4.0
COc1ccc(C(=O)/C=C/c2ccsc2)cc1CSCC(=O)O | 0.0 | 4.7* | -6.0 | 7.5 | -6.4 | 8.5 | 4.0
Cc1cc(NS(=O)(=O)c2ccc(NC(=O)c3cnc4scc(C)n4c3=O)cc2)nc(C)n1 | 0.1 | 6.8* | -6.3 | 2.1 | -0.9 | 9.6 | 4.3
COc1ccccc1N1CCN(N=C/C=C\c2ccco2)CC1 | x | x | x | x | x | 8.0 | x
Cc1ccc(S(=O)(=O)Nc2ccccc2C=Nc2nc3ccccc3n2C)cc1 | x | x | x | x | x | 4.5 | x
CC(/C=C/c1ccc2c(c1)OCO2)=NNC(=O)c1ccccc1 | x | x | x | x | x | 3.2 | x
COc1ccc(-n2nc([N+](=O)[O-])c(=NCCCN3CCCC3=O)n2O)cc1 | 0.1 | 4.8* | -1.5 | 1.5 | -2.9 | 5.6 | 0.1
Cc1cc(N2CCOCC2)ccc1/C=C1\NC(=O)N(CC(=O)Nc2ccc(F)cc2)C1=O | -0.3 | 5.6* | -2.9 | -2.2 | -0.2 | -0.8 | 1.0
Cc1ccccc1Nc1ncnc2[nH]ncc12 | 0.0 | 14.2* | -1.4 | -3.4 | 14.4 | 5.2 | 11.6*
COc1ccc(C(C)=O)cc1CSCCC(=O)O | 0.2 | -0.6 | -7.5 | 0.8 | 8.6 | 1.2 | x

Source: PubChem BioAssay (several laboratories)
